# Sampled rows, rich in hits. Any-hit rate of the full collection: about 3.8%.
# HSF1 inh – HSF1 inhibitors in luciferase reporter cells, primary screen, cell-based, NIH3T3, luminescence. actives 0.77% (n = 300,000). activity change, negative = inhibition, % at 7.5 µM (by protocol). AID 2098, 2009. NIH3T3-HGL HSE-luciferase, MG132-induced, luminescence 8 h; stronger effect = lower value;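 active = more than half of replicate wells show activity change below -50%, luminescence cut by over half; inconclusive = some wells, but at most half, below -50%; inactive = no replicate well below -50%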;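 note: luciferase reports HSF-1 transcriptional activity via heat shock element; 0% = median of DMSO wells and -100% = zero luminescence signal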
# HCV NS3 hel inh – inhibitors of HCV NS3 helicase, primary screen, biochemical, Cy5 molecular beacon fluorescence; AID 1800, 2009; Hepatitis C virus NS3 helicase; NS3 helicase DNA unwinding; actives 0.56% (n = 290,000); inhibition, % at 10.9 µM;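 active = inhibition above the mean of all tested compounds plus 3 SD, set per campaign, cut at about 35% in these data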;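 note: 0% = DMSO wells and 100% = thioflavine S control wells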
#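 System: NS3 helicase fragment of HCV / Schedule: 1 h at 25 °C / Control set: DMSO alone as 0% and 110 µM thioflavine S as 100% / Reagent: Cy5/quencher beacon DNA duplex and ATP to start / Technique: Cy5 fluorescence / Replication: singlicate / Evaluation: % inhibition of end-to-start signal ratio versus controls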
# HSF1 activator – HSF-1 activators, primary screen, NIH3T3-HGL cells, MG132 stress, luminescence, single point | activation, % at 9 µM | AID 504408, 2011 | actives 1.7% (n = 300,000) | NIH3T3-HGL HSF-1 luciferase reporter, 8 h; 100% = twice DMSO control signal;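 active = mean replicate activation of at least 50% with a set share of replicates each reaching 50%; inconclusive = only one of those two conditions met; inactive = mean below 50% and too few replicates reaching it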;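 note: 0% = median of the neutral control wells and 100% = twice that signal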
# Hep lipid drop – inhibitors of hepatocyte lipid droplet formation, primary screen, imaging, high-throughput imaging, BODIPY stain. AML12 mouse hepatocytes, oleate lipid droplets. inhibition, % at 6.5 µM. actives 0.4% (n = 240,000). AID 1656, 2009;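 active = lipid droplet intensity inhibited by at least 50%, with more than 500 cells counted; inconclusive = wells with under 300 cells, treated as cytotoxic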
#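 Assay system: AML12 hepatocytes (mouse); Probe or stimulus: oleic acid at 100 µM to induce lipid droplet formation; Dosing: compound at 6.5 µM only; Schedule: compound with oleate, overnight; Detection: fluorescence imaging, 20x objective, two fields per well; Measure: % inhibition of lipid droplet signal.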
# HSP90 inh – HSP90 inhibitors, primary screen, cell lysate, luminescence; Heat shock protein HSP 90 (rabbit reticulocyte lysate; luciferase refolding); Rabbit reticulocyte lysate, luciferase refolding luminescence, 3 h; inhibition, % at 5.6 µM; actives 0.91% (n = 290,000); AID 1789, 2009;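 active = inhibition above the screen-wide mean plus 3 SD, computed separately per campaign, cut at about 16% in these data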;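 note: 0% = DMSO wells and 100% = 60 µM geldanamycin wells; inhibitors lower the luminescence because luciferase stays unfolded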
# HSP90 confirm – HSP90 inhibitors, confirmation, cell lysate, luminescence | inhibition, % at 5.9 µM | actives 64% (n = 2,300) | shares compounds with HSP90 inh | AID 1846, 2009 | rabbit reticulocyte lysate, luciferase refolding luminescence, 3 h; in the data active = inhibition above about 18%;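 note: 0% = vehicle wells and 100% = reference inhibitor wells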
# FLuc counter – firefly luciferase inhibitors, HSP90 counter-screen, confirmation, artefact control for HSP90 inhibitor project, biochemical, luminescence, triplicate; shares compounds with HSP90 inh; purified native firefly luciferase; actives 48% (n = 2,300); inhibition, % at 5.9 µM;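 active = inhibition above the mean inhibition of all tested sample wells plus 3 SD, cut at about 10% in these data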;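 note: 0% = DMSO with luciferase and 100% = wells lacking luciferase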
# Target sequence (P08659 whole entry, looked up): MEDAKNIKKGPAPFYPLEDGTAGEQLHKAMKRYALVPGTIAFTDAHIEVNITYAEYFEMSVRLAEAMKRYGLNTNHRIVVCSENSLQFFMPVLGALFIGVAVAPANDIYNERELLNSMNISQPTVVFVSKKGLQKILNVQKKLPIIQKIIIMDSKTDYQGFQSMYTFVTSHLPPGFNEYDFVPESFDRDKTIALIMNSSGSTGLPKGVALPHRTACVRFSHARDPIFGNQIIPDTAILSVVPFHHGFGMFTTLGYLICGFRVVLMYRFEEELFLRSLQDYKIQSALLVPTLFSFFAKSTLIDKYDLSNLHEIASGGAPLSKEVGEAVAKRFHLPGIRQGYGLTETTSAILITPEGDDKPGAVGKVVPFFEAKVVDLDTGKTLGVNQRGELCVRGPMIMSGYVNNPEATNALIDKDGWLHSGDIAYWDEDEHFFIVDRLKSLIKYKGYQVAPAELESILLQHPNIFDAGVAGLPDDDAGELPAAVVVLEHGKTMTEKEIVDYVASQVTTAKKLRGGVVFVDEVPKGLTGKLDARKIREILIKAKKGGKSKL
# Active calls of the source: *; u = inconclusive; x = no result shown.
SMILES,HSF1 inh,HCV NS3 hel inh,HSF1 activator,Hep lipid drop,HSP90 inh,HSP90 confirm,FLuc counter
CCc1nc2ccc(C(=O)N3CCN(c4cccc(C(F)(F)F)c4)CC3)cc2nc1CC,6,-9,-8,-7,1,x,x
CN(C)c1ccc(C(=S)NCc2ccco2)cc1,-2,8,-7,-5,57*,65*,38*
CCOC(=O)c1sc(NC(=O)c2ccc(C)o2)nc1C,11,6,34,x,45*,44*,-14
Cc1ccc(CNC(=O)CCC2CCCN(C(=O)CCC(F)(F)F)C2)o1 (centres undefined),0,5,-4,3,-2,x,x
COc1ccc(/C=N/Nc2ncccc2[N+](=O)[O-])c(OC)c1,-17,6,-25,6,51*,70*,62*
COc1ccc(C(=O)Nc2nc3ccccc3[nH]2)cc1,-7,0,21,2,74*,86*,80*
CCCc1ccc(-c2cc(C(=O)N3CCN(c4ccccn4)CC3)c3ccccc3n2)cc1,-20,-18,-32,-46,38*,43*,12*
Fc1ccccc1Nc1nc2ccccc2o1,19,8,39,-10,24*,41*,28*
CCOC(=O)c1nc(N/N=C/c2ccccc2)sc1Br,3,-5,4,-1,21*,28*,-24
CC(C)(C)c1ccc(COC(=O)Nc2ccc(F)cc2)cc1,-6,-3,5,-10,-1,x,x
CN1C(=O)c2ccc(Oc3ccccc3)cc2C1=O,12,x,14,x,x,x,x
CCc1nn2cc(-c3ccccc3)nc2s1,-18,-4,-13,-2,65*,81*,73*
O=[N+]([O-])c1ccc(/C=C/c2ccc3ccccc3n2)cc1,8,1,u,6,21*,66*,54*
O=C(c1ccccc1)N1N=C(C(F)(F)F)CC1(O)c1ccccc1 (centres undefined),-1,-7,2,2,3,x,x
N/C(=N\OC(=O)c1cccc(Br)c1)c1ccccn1,8,21,2,-3,42*,26*,74*
CC1(c2ccc(Cl)cc2)NC(=O)N(CC(=O)N2CCN(S(=O)(=O)c3ccccc3)CC2)C1=O (centres undefined),7,x,-3,x,x,x,x
CCc1ccc(S(=O)(=O)/N=C2/C=C(Sc3ncn[nH]3)C(=O)c3ccccc32)cc1,x,21,x,0,88*,33*,34*
COc1ccc(Nc2nc(-c3sc(N)nc3C)cs2)cc1,4,3,23,-5,30*,-4,-21
O=C(Nc1ccccc1C(=O)Nc1ccc(Br)cn1)c1cccc([N+](=O)[O-])c1,-5,8,19,-5,1,x,x
c1ccc(C2Nc3cccc4cccc(c34)N2)cc1,-6,15,2,-8,3,x,x
CC(=O)NC1=NN(c2ccccc2)C(=O)C1,9,7,-7,x,18*,-7,-11
CC(C)(C)c1ccc(-c2noc(CCC(=O)Nc3cccnc3)n2)cc1,-46,-10,-45,1,45*,4,-19
CC1CN(C(=O)COC(=O)c2ccc(C#N)cc2)CC(C)O1 (centres undefined),2,15,5,-4,48*,-2,-4
COc1ccc(CCN=C(NS(=O)(=O)c2ccc(Cl)cc2)c2ccccc2)cc1,-8,-5,9,-16,1,x,x
O=C(N/N=C/c1cccc(O)c1)c1ccc2c(c1)OCCO2,9,5,32,-1,48*,59*,39*
SMILES,HSF1 inh,HCV NS3 hel inh,HSF1 activator,Hep lipid drop,HSP90 inh,HSP90 confirm,FLuc counter
Cc1cnc(NC(=O)C2COc3ccccc3O2)s1 (centres undefined),x,11,x,x,46*,70*,70*
CCc1nnc(N/N=C/c2cccs2)n1N,17,1,28,31,66*,-1,-5
C/C(=N\Nc1ccc(C(=O)O)cc1)c1ccc(-n2ccnc2)cc1,0,-5,3,0,18*,15,-8
COc1ccc(CC(=O)N2N=C(c3ccncc3)CC2(O)C(F)(F)F)cc1 (centres undefined),3,-9,-24,18,-1,x,x
Cc1c(C(=O)Nc2ccc3c(c2)OCO3)sc2nc(-c3ccccc3)cn12,5,-4,7,2,-3,x,x
COc1cccc(NC(=O)NNC(=O)C(C)Oc2ccc3ccccc3c2)c1 (centres undefined),-5,-7,-3,-4,-7,x,x
COc1ccccc1OCc1nnc(SCC(=O)Nc2ccc(C)cc2)n1C,3,-8,21,x,2,x,x
O=C(Nc1ncccc1O)c1ccc(OCC2CCCO2)cc1 (centres undefined),2,-2,11,-8,24*,44*,20*
O=C(COC(=O)c1nsc(Cl)c1Cl)NC1CCCC1,8,-4,9,4,23*,-5,-14
Cc1ccc(C(=O)Nc2ccc(C(=O)O)cc2NC(=O)c2ccc(C)cc2)cc1,-51*,25,-55,x,60*,55*,37*
CN(C)C(CNC(=O)C1CCN(S(=O)(=O)c2ccccc2)CC1)c1ccccc1 (centres undefined),5,-3,-15,-10,1,x,x
CCOC(=O)N1CCC(NC(=O)C2CCN(C(=O)c3cc4sccc4n3CC)CC2)CC1,1,-8,2,12,-3,x,x
C/C(CC(=O)Nc1cccc2c1CCCC2)=N\NC(=O)Cc1ccccc1,26,-2,29,2,-6,x,x
CN1C(=O)/C(=C/c2ccc(OCc3ccc(F)cc3)cc2)NC1=S,1,3,20,-1,3,x,x
COc1cc(/C=N/NC(=S)NCCc2ccccc2)cc(OC)c1OC,-3,-22,3,3,0,x,x
COc1ccc2c(c1)Cc1sc(NC(=O)c3ccccc3)nc1-2,22,-2,26,-2,18*,-3,-28
S=C(c1ccc(N2CCCC2)c(Br)c1)N1CCCCC1,-3,-13,-2,19,22*,0,-18
O=C(CCN1C(=O)S/C(=C\c2ccc(F)cc2)C1=O)Nc1ccc(O)cc1C(=O)O,-6,22,2,11,1,x,x
O=C(CCCCCn1c(=S)[nH]c2ccc(N3CCOCC3)cc2c1=O)NCc1ccc(Cl)cc1,1,6,17,3,0,x,x
